For 22 compounds, Activity and IC50 results are on record in ChEMBL document CHEMBL2384959, “Sesquiterpenes and alkaloids from the roots of Alangium chinense” (J Nat Prod, 2013).

Experiment [1] has as its system BGC-823. The experiment can be described thus: Cytotoxicity against human BGC823 cells by MTT assay. Type of experiment: functional, cell-based.
The test system of experiment [2] is A549. Description: Cytotoxicity against human A549 cells by MTT assay. Type of experiment: functional, cell-based.
In experiment [3] the test system is Bel-7402. Description: Cytotoxicity against human Bel7402 cells by MTT assay. The experiment is classed as functional, cell-based.
In experiment [4] the test system is A2780. The experiment can be described thus: Cytotoxicity against human A2780 cells by MTT assay. The experiment is classed as functional, cell-based.
The subject of experiment [5] is HCT-8. Description: Cytotoxicity against human HCT8 cells by MTT assay. Type of experiment: functional, cell-based.
Experiment [6] relates to BV-2. The experiment can be described thus: Inhibition of LPS-induced nitric oxide production in […] BV2 cells after 24 hrs by spectrophotometry. Type of experiment: functional, cell-based. The settings on record: Mus musculus, BV-2, 24 h. In a few lines: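 BV2 microglial cells pre-cultured 24 h, then exposed to a range of concentrations and stimulated with E. coli 055:B5 LPS (300 ng/mL) for 24 h. Nitrite in the supernatant was measured with Griess reagent (1% sulfanilamide in 5% H3PO4 plus 0.1% N-(1-naphthyl)ethylenediamine, 1:1) for 20 min at room temperature, read at 550 nm against a sodium nitrite standard curve. Untreated cells served as negative control and curcumin as positive control.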

The test system of experiment [7] is Liver microsomes. Description: Antioxidant activity in rat liver microsome assessed as inhibition of Fe2+-cysteine-induced lipid peroxidation after 15 mins. The experiment is classed as functional. The method, boiled down: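 Rat liver microsomes (1.0 mg microsomal protein in 1 mL 0.1 M PBS, pH 7.4) incubated with […] cysteine plus test sample, 37 °C, 15 min; peroxidation started with 0.05 mM FeSO4. […] Vitamin E positive control.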

Experiment [8] concerns Coxsackievirus. Description: Antiviral activity against Coxsackievirus B3 infected in african green monkey Vero cells assessed as inhibition of virus-induced cytopathic effect. The experiment is classed as functional, organism-based. In a few lines:
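Confluent Vero monolayers infected with 100 TCID50 Cox B3; 1 h adsorption at 37 °C, PBS wash, then maintenance medium (MEM + 2% FBS) ± graded compound concentrations at 37 °C. CPE scored once virus control reached 4+; IC50 by Reed and Muench. Ribavirin positive control.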

Active and inactive are the calls of the source. The calls are words filed in the database; no cut-off is given here.

`Oc1ccccc1CN1CCCC[C@H]1c1cccnc1` [(2S)-N-HYDROXYBENZYLANABASINE]: the outcome in experiment [1], in experiment [2], in experiment [3], in experiment [4] and in experiment [5] was inactive. Further, half-maximal inhibition in experiment [6] (IC50) was put at 6.7 µM.

As to `Oc1ccccc1CN1CCCC[C@@H]1c1cccnc1` [(2R)-N-HYDROXYBENZYLANABASINE], the outcome in experiment [1], in experiment [2], in experiment [3], in experiment [4] and in experiment [5] was inactive. Also, the IC50 in experiment [6] was greater than 20 µM.

With `Cc1cc2c(C(C)C)cc(O)c(C=O)c2cc1O`, the result in experiment [1], in experiment [2], in experiment [3], in experiment [4] and in experiment [5] was inactive. Moreover, the IC50 turned out to be 14.7 µM in experiment [7] (read-out: IC50) and 1.4 µM in experiment [8].

In the case of `COc1cc(/C=C/C(=O)CC(=O)/C=C/c2ccc(O)c(OC)c2)ccc1O` [CURCUMIN], in experiment [6], the IC50 stood at 3.1 µM.

Regarding `C[C@@H]1CC[C@@H]2C(C)(C)O[C@@H]3[C@H](C)C(=O)C=C1[C@@]32O`, the outcome in experiment [1], in experiment [2], in experiment [3], in experiment [4] and in experiment [5] was inactive.

As for `CC1=C(O)C(=O)c2c(C)ccc3c(C)cnc1c23`, the outcome in experiment [1], in experiment [2], in experiment [3], in experiment [4] and in experiment [5] was inactive. Also, the results for the IC50 in experiment [7] (read-out: IC50) and in experiment [8] were 3.9 µM and greater than 20 µM, respectively.

Consider VITAMIN E, for which the IC50 in experiment [7] (read-out: IC50) amounted to 54.2 µM.

`Cc1cc2c(C(C)C)ccc(C)c2cc1O`: the result in experiment [1], in experiment [2], in experiment [3], in experiment [4] and in experiment [5] was inactive. Besides, the figures for the IC50 in experiment [7] (read-out: IC50) and in experiment [8] were 4.3 µM and 5.3 µM, respectively.

Regarding `CC1=C2OC[C@@H](C)c3c(O)cc(C)c(c32)C(=O)C1=O`, the result in experiment [1], in experiment [2], in experiment [3], in experiment [4] and in experiment [5] was inactive. The IC50 in experiment [7] (read-out: IC50) worked out at 17.8 µM; in experiment [8], 3.1 µM.

As for `Oc1ccccc1CN1CCCCC1c1cccnc1` (racemic), the outcome in experiment [1], in experiment [2], in experiment [3], in experiment [4] and in experiment [5] was inactive. Also, the concentration for half-maximal inhibition (IC50) in experiment [8] was greater than 20 µM.

Take `Cc1cc2c(C(C)C)cc(O)c(C)c2cc1O`: the outcome in experiment [1], in experiment [2], in experiment [3], in experiment [4] and in experiment [5] was inactive. The values for the IC50 in experiment [7] (read-out: IC50) and in experiment [8] were 3.8 µM and 10.1 µM, respectively.

Take `COc1c(OC)c2nccc3c4ccccc4n(c1=O)c23` [4,5-DIMETHOXYCANTHIN-6-ONE]: the outcome in experiment [1], in experiment [2], in experiment [3], in experiment [4] and in experiment [5] was inactive. Besides, the IC50 entry was “Not Active” in experiment [7] and 7.4 µM in experiment [8].

Take `Cc1cc2c(cc1O)[C@@](C)(O)C(=O)C=C2C(C)C` [LACINILENE C]: the outcome in experiment [1], in experiment [2], in experiment [3], in experiment [4] and in experiment [5] was inactive. The IC50 in experiment [7] (read-out: IC50) is 39.8 µM; in experiment [8] it was 15.4 µM.

For the compound `Oc1ccccc1CN1CCCCC1(O)c1cccnc1` (racemic), the outcome in experiment [1], in experiment [2], in experiment [3], in experiment [4] and in experiment [5] was inactive. Besides, the IC50 in experiment [8] was greater than 20 µM.

Regarding `Oc1ccccc1CN1CCCC[C@]1(O)c1cccnc1`, the result in experiment [1], in experiment [2], in experiment [3], in experiment [4] and in experiment [5] was inactive.

For the compound `Cc1cc2c(c(O)c1O)[C@@H](C)CC[C@@H]2C(C)C` [(1S,4R)-7,8-DIHYDROXYCALAMENENE], the outcome in experiment [1], in experiment [2], in experiment [3], in experiment [4] and in experiment [5] was inactive. Besides, the IC50 entry in experiment [7] was “Not Active”; in experiment [8], 7.4 µM.

Regarding `CC1=Cc2c(C(C)C)ccc(C)c2C(=O)C1=O`, the outcome in experiment [1], in experiment [2], in experiment [3], in experiment [4] and in experiment [5] was inactive. Moreover, the IC50 result in experiment [7] was “Not Active”; in experiment [8], greater than 20 µM.

In the case of `CC1=C2OCC(C)c3ccc(C)c(c32)C(=O)C1=O` (stereo unspecified) [MANSONONE E], the result in experiment [1], in experiment [2], in experiment [3], in experiment [4] and in experiment [5] was inactive. For the same compound, the figures for the IC50 in experiment [7] (read-out: IC50) and in experiment [8] were 45.7 µM and 4.7 µM, respectively.

Take `Oc1ccccc1CN1CCCC[C@@]1(O)c1cccnc1`: the result in experiment [1], in experiment [2], in experiment [3], in experiment [4] and in experiment [5] was inactive.

For the compound `NC(=O)c1ncn([C@@H]2O[C@H](CO)[C@@H](O)[C@H]2O)n1` [RIBAVIRIN], in experiment [8], the IC50 came out at 222 µM.

Turning to `COC(=O)c1c(O)cc(C(C)C)c2cc(C)c(O)cc12`, the outcome in experiment [1], in experiment [2], in experiment [3], in experiment [4] and in experiment [5] was inactive. For the same compound, the IC50 was found to be 4.9 µM in experiment [7] (read-out: IC50) and 11.3 µM in experiment [8].

With `CO[C@]1(C)C(=O)C=C(C(C)C)c2cc(C)c(O)cc21`, the result in experiment [1], in experiment [2], in experiment [3], in experiment [4] and in experiment [5] was inactive. Moreover, the IC50 in experiment [7] (read-out: IC50) was 23.8 µM; in experiment [8], greater than 20 µM.
